In ChEMBL document CHEMBL1149634, “1-Acylthiosemicarbazides, 1,2,4-triazole-5(4H)-thiones, 1,3,4-thiadiazoles and hydrazones containing 5-methyl-2-benzoxazolinones: synthesis, analgesic-anti-inflammatory and antimicrobial activities” (2007):
≈ marks a conversion by molar mass, not a printed value.

Assays:
Mus musculus [1] = test: Analgesic activity in mouse assessed as inhibition of hind paw lick at 100 mg/kg, ip by hot plate test; format: functional; details: route intraperitoneal
Mus musculus [2] = test: Analgesic activity in mouse assessed as inhibition of acetic acid induced-abdominal writhing at 100 mg/kg, ip by Koster test; format: functional; details: Abdomen, route intraperitoneal
Mus musculus [3] = test: Antiinflammatory activity against carrageenan-induced hind paw oedema in mouse assessed as inhibition of swelling thickness at 100 mg/kg, po after 90 mins; format: functional; details: 1.5 h
Procedure, shortened: (§1)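 Fasted mice (n = 5–6) were dosed orally with the sample in 0.5% CMC/water. One hour later, carrageenan (0.5 mg/25 µl in 154 mM saline) was injected subplantar into the right hind paw. The right-minus-left footpad thickness difference was measured with dial gauge callipers every 90 min over 6 h. Inhibition % is calculated versus vehicle control; mean ± SEM, Student's t test.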

Mus musculus [4] = test: Antiinflammatory activity against carrageenan-induced hind paw oedema in mouse assessed as swelling thickness at 50 mg/kg, po after 90 mins; format: functional; procedure, shortened: as §1
Mus musculus [5] = test: Antiinflammatory activity against carrageenan-induced hind paw oedema in mouse assessed as inhibition of swelling thickness at 200 mg/kg, po after 90 mins; format: functional; details: 1.5 h; procedure, shortened: as §1
Mus musculus [6] = test: Antiinflammatory activity against carrageenan-induced hind paw oedema in mouse assessed as inhibition of swelling thickness at 100 mg/kg, po after 180 mins; format: functional; details: 3 h; procedure, shortened: as §1
Mus musculus [7] = test: Antiinflammatory activity against carrageenan-induced hind paw oedema in mouse assessed as swelling thickness at 50 mg/kg, po after 180 mins; format: functional; procedure, shortened: as §1
Mus musculus [8] = test: Antiinflammatory activity against carrageenan-induced hind paw oedema in mouse assessed as inhibition of swelling thickness at 200 mg/kg, po after 180 mins; format: functional; details: 3 h; procedure, shortened: as §1
Mus musculus [9] = test: Antiinflammatory activity against carrageenan-induced hind paw oedema in mouse assessed as inhibition of swelling thickness at 100 mg/kg, po after 270 mins; format: functional; details: 4.5 h; procedure, shortened: as §1
Mus musculus [10] = test: Antiinflammatory activity against carrageenan-induced hind paw oedema in mouse assessed as swelling thickness at 50 mg/kg, po after 270 mins; format: functional; procedure, shortened: as §1
Mus musculus [11] = test: Antiinflammatory activity against carrageenan-induced hind paw oedema in mouse assessed as inhibition of swelling thickness at 200 mg/kg, po after 270 mins; format: functional; details: 4.5 h; procedure, shortened: as §1
Mus musculus [12] = test: Antiinflammatory activity against carrageenan-induced hind paw oedema in mouse assessed as swelling thickness at 50 mg/kg, po after 360 mins; format: functional; procedure, shortened: as §1
Mus musculus [13] = test: Antiinflammatory activity against carrageenan-induced hind paw oedema in mouse assessed as inhibition of swelling thickness at 200 mg/kg, po after 360 mins; format: functional; details: 6 h; procedure, shortened: as §1
Staphylococcus aureus = test: Antibacterial activity against Staphylococcus aureus ATCC 29213 after 24 hrs by broth microdilution test; format: functional; details: ATCC 29213, 24 h
Procedure, shortened: (§2)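 NCCLS broth microdilution in Mueller-Hinton broth with an inoculum of 5 × 10^5 cfu/mL. Compounds were dissolved in DMSO, diluted in sterile water, and tested as twofold dilutions from 512 to 0.5 µg/mL. Plates were incubated at 35 °C for 24 h. MIC is the lowest concentration preventing visible growth.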

Enterococcus faecalis = test: Antibacterial activity against Enterococcus faecalis ATCC 29212 after 24 hrs by broth microdilution test; format: functional; details: ATCC 29212, 24 h; procedure, shortened: as §2
Escherichia coli = test: Antibacterial activity against Escherichia coli ATCC 25922 after 24 hrs by broth microdilution test; format: functional; details: ATCC 25922, 24 h; procedure, shortened: as §2
Pseudomonas aeruginosa = test: Antibacterial activity against Pseudomonas aeruginosa ATCC 27853 after 24 hrs by broth microdilution test; format: functional; details: ATCC 27853, 24 h; procedure, shortened: as §2
Candida albicans = test: Antifungal activity against Candida albicans ATCC 90028 after 48 hrs by broth microdilution test; format: functional; details: ATCC 90028, 48 h
Procedure, shortened: (§3)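 Yeasts tested by NCCLS M27-A broth microdilution in RPMI 1640 (with L-glutamine, without sodium bicarbonate) with an inoculum of 0.5–2.5 × 10^3 cfu/mL. Compounds were prepared from DMSO solution diluted in water as twofold dilutions from 512 to 0.5 µg/mL. Plates were incubated at 35 °C for 48 h. MIC is the lowest concentration giving no visible growth.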

Pichia kudriavzevii = test: Antifungal activity against Candida krusei ATCC 6258 after 48 hrs by broth microdilution test; format: functional; details: ATCC 6258, 48 h; procedure, shortened: as §3
Candida parapsilosis = test: Antifungal activity against Candida parapsilosis ATCC 22019 after 48 hrs by broth microdilution test; format: functional; details: Lodderomyces parapsilosis, ATCC 22019, 48 h; procedure, shortened: as §3
Mus musculus [14] = test: Antiinflammatory activity against carrageenan-induced hind paw oedema in mouse assessed as swelling thickness at 100 mg/kg, po after 360 mins; format: functional; procedure, shortened: as §1
Mus musculus [15] = test: Antiinflammatory activity against carrageenan-induced hind paw oedema in mouse assessed as swelling thickness at 100 mg/kg, po after 180 mins; format: functional; procedure, shortened: as §1
Mus musculus [16] = test: Antiinflammatory activity against carrageenan-induced hind paw oedema in mouse assessed as inhibition of swelling thickness at 100 mg/kg, po after 360 mins; format: functional; details: 6 h; procedure, shortened: as §1
Mus musculus [17] = test: Toxicity in mouse assessed as ulceration effect at 200 mg/kg; format: functional, organism-based; set-up: dose 200 mg/kg
Procedure, shortened: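 Mice given 200 mg/kg orally in the carrageenan oedema study were killed under deep ether anaesthesia 6 h after treatment. Stomachs were opened along the greater curvature and examined under a dissecting microscope for lesions or bleeding. Result is expressed as the ratio of ulcerated animals per group.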

Mus musculus [18] = test: Antiinflammatory activity against carrageenan-induced hind paw oedema in mouse assessed as inhibition of swelling thickness at 50 mg/kg, po after 90 mins; format: functional; details: 1.5 h; procedure, shortened: as §1
Mus musculus [19] = test: Antiinflammatory activity against carrageenan-induced hind paw oedema in mouse assessed as swelling thickness at 100 mg/kg, po after 270 mins; format: functional; procedure, shortened: as §1
Mus musculus [20] = test: Antiinflammatory activity against carrageenan-induced hind paw oedema in mouse assessed as swelling thickness at 200 mg/kg, po after 360 mins; format: functional; procedure, shortened: as §1
Mus musculus [21] = test: Analgesic activity in mouse assessed as inhibition of acetic acid induced-abdominal writhing at 200 mg/kg, ip by Koster test; format: functional; details: Abdomen, route intraperitoneal
Mus musculus [22] = species: Mus musculus; test: animal or person; details: ip, read-out: Inhibition

Row | SMILES | inhibition in vivo at 100 mg/kg (Mus musculus [1]) [%] | inhibition in vivo at 100 mg/kg (Mus musculus [2]) [%] | inhibition in vivo at 100 mg/kg (Mus musculus [3]) [%] | inhibition in vivo at 200 mg/kg (Mus musculus [5]) [%] | inhibition in vivo at 100 mg/kg (Mus musculus [6]) [%] | Activity (Mus musculus [7]) [%] | inhibition in vivo at 200 mg/kg (Mus musculus [8]) [%] | inhibition in vivo at 100 mg/kg (Mus musculus [9]) [%] | Activity (Mus musculus [10]) [%] | inhibition in vivo at 200 mg/kg (Mus musculus [11]) [%] | Activity (Mus musculus [12]) [%] | inhibition in vivo at 200 mg/kg (Mus musculus [13]) [%] | MIC (Staphylococcus aureus) [µg/mL] | MIC (Enterococcus faecalis) [µg/mL] | MIC (Escherichia coli) [µg/mL] | MIC (Pseudomonas aeruginosa) [µg/mL] | MIC (Candida albicans) [µg/mL] | MIC (Pichia kudriavzevii) [µg/mL] | MIC (Candida parapsilosis) [µg/mL] | inhibition in vivo at 50 mg/kg (Mus musculus [18]) [%] | further results
1 | CCCNC(=S)NNC(=O)Cn1c(=O)oc2ccc(C)cc21 | 18.1 | 59.7 | 79.8 | 29.1 | 46.1 | 147.1 | 25.1 | 13 | 188.2 | 11.1 | 176.7 | 6.6 | 256 (≈ 794 µM) | 512 (≈ 1590 µM) | 256 (≈ 794 µM) | 512 (≈ 1590 µM) | 256 (≈ 794 µM) | 256 (≈ 794 µM) | 256 (≈ 794 µM) | – | Activity (Mus musculus [4]): 147.3%; Activity (Mus musculus [14]): 80.6%
2 | COc1ccc(/C=N/NC(=O)Cn2c(=O)oc3ccc(C)cc32)cc1 | 27.5 | 65.7 | 82.4 | 87.9 | – | 82.3 | 65.2 | – | 108.8 | 38.3 | 87.2 | – | 256 (≈ 754 µM) | 128 (≈ 377 µM) | 512 (≈ 1510 µM) | 256 (≈ 754 µM) | 128 (≈ 377 µM) | 128 (≈ 377 µM) | 512 (≈ 1510 µM) | 19.5 | Activity (Mus musculus [15]): 100.8%; inhibition in vivo at 100 mg/kg (Mus musculus [16]): 17.5%; Activity (Mus musculus [17]): Toxic; Activity (Mus musculus [19]): 95.4%; Activity (Mus musculus [20]): 86.2%
3 | CC(=O)Oc1ccccc1C(=O)O [ASPIRIN] | – | – | – | – | – | – | – | – | – | – | – | – | – | – | – | – | – | – | – | – | inhibition in vivo at 200 mg/kg (Mus musculus [21]): 65.7%
4 | CN1CC[C@]23c4c5ccc(O)c4O[C@H]2[C@@H](O)C=C[C@H]3[C@H]1C5 [MORPHINE] | – | – | – | – | – | – | – | – | – | – | – | – | – | – | – | – | – | – | – | – | inhibition in vivo at 10 mg/kg (Mus musculus [22]): 50.7%
5 | CCNc1nnc(Cn2c(=O)oc3ccc(C)cc32)s1 | 25.4 | 68.5 | 84.8 | 85.3 | 33.8 | 90.1 | 71.3 | 7.1 | 102.8 | 45.4 | 94 | 11.1 | 512 (≈ 1760 µM) | > 512 | 512 (≈ 1760 µM) | 512 (≈ 1760 µM) | 512 (≈ 1760 µM) | 512 (≈ 1760 µM) | 256 (≈ 882 µM) | 7.9 | –
